The record followed here is ChEMBL document CHEMBL4014342, “Subtly Modulating Glycogen Synthase Kinase 3 β: Allosteric Inhibitor Development and Their Potential for the Treatment of Chronic Diseases” (J Med Chem, 2017).

Structures are written as SMILES. Activity calls are given as the source filed them. The calls are words filed in the database; no cut-off is given here. Bounds are passed on as bounds.

Data set [1] addresses T1, Glycogen synthase kinase-3 beta (Homo sapiens, UniProt P49841). Nature of the data set: Allosteric inhibition of human recombinant full length N-terminal GST-tagged GSK3beta expressed in fall armyworm Sf9 cells after 30 min in presence of ATP by kinase glo luminescent assay. In a few lines:
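Human recombinant GSK-3β (20 ng) with prephosphorylated peptide substrate, 50 μM in the 20 μL substrate mix, and ATP, 2 μM in that mix. Buffer: 50 mM HEPES pH 7.5, 1 mM EDTA, 1 mM EGTA, 15 mM Mg acetate; DMSO ≤1%. Incubated 30 min at 30 °C, then Kinase-Glo added and luminescence read after 10 min.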
For orientation: Kinase-Glo measures the ATP left after a reaction by luminescence.
Target sequence in this assay (P49841 whole entry): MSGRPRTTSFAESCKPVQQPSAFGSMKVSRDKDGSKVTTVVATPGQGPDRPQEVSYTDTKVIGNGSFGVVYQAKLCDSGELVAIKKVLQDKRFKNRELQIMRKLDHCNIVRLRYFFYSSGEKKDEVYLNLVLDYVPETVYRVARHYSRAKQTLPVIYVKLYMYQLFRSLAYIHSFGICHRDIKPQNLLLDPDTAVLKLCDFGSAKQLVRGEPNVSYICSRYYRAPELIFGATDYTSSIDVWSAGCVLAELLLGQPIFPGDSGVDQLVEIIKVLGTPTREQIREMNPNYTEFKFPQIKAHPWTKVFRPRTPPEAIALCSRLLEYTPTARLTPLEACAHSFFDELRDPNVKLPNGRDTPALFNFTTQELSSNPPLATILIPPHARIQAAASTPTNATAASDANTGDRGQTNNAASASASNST

Data set [2] deals with T1, Glycogen synthase kinase-3 beta. Nature of the data set: Allosteric inhibition of GSK3beta in human LN18 cells assessed as decrease in beta-catenin translocation from cytoplasm to nucleus at 10 uM after 72 hrs by DAPI-satining based confocal microscopic analysis. It is filed as cell-based. In a few lines: (§1)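 LN18 glioblastoma cells (DMEM, 10% FBS, 2 mM glutamine) and SH-SY5Y neuroblastoma cells (DMEM, 10% FBS, 10 mM glutamine; 37 °C, 5% CO2) were grown on glass coverslips and exposed to compound at 10 μM for 72 h, with vehicle controls. Cells were fixed in 4% paraformaldehyde and permeabilized with Triton X-100. β-Catenin was stained with mouse anti-β-catenin and an Alexa-488 secondary, nuclei with DAPI, and localization imaged by confocal microscopy.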
Target sequence in this assay (P49841 whole entry, looked up): as the sequence (P49841 whole entry) above

The target is the same in data set [3]. In words: Allosteric inhibition of GSK3beta in human […] cells assessed as decrease in beta-catenin translocation from cytoplasm to nucleus at 10 uM after 72 hrs by DAPI-satining based confocal microscopic analysis. It is filed as cell-based. The method, boiled down: as §1
Target sequence in this assay (P49841 whole entry, looked up): as the sequence (P49841 whole entry) above
Data set [4] in a line: Cytotoxicity against motor neurons obtained from SMA patient derived iPSC assessed as cell death at >1.25 uM after 7 days. It is filed as cell-based. Conditions: human, motor neuron, 168 h. In a few lines:
(§2)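 SMA type I/II patient iPSCs were differentiated into motor neurons over 15 days: LDN/SB431542, retinoic acid, BDNF, smoothened agonist, then DAPT/Ara-C. Cells were dissociated onto astrocyte-coated wells in Neurobasal with B27/N2 and BDNF, GDNF and CNTF, and treated 7 days with DMSO or increasing compound concentrations. After fixation, cells were immunostained for Islet1/MAP2 with Hoechst nuclear stain and imaged automatically. Survival is expressed as Islet1+ MN counts relative to DMSO wells, for each line.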

The subject of data set [5] is Motor neuron. In words: Increase in survival of motor neurons obtained from SMA patient derived iPSC after 7 days by Hoechst 33342-staining based fluorescence assay. It is filed as functional, cell-based. Particulars: Homo sapiens. In a few lines:
as §2

Data set [6] deals with T1, Glycogen synthase kinase-3 beta. Nature of the data set: Non-competitive allosteric inhibition of human recombinant full length N-terminal GST-tagged GSK3beta expressed in fall armyworm Sf9 cells at 2.5 to 5 uM using GS2 as substrate measured at constant substrate levels and varying ATP levels after 30 mins by ADP-Glo kinase Assay. The method, boiled down: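 Human recombinant GSK-3β kinetics with ATP varied from 1 to 50 μM, inhibitor at 2.5 or 5 μM, and GS-2 held constant, stated as 25 μM in the methods and 12.5 μM in the legend. Read by ADP-Glo and analyzed by double-reciprocal plots. Each point is the mean of two experiments, each run in duplicate.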
On the technique in general: ADP-Glo turns the ADP formed in a reaction into a luminescent signal.
Target sequence in this assay (P49841 whole entry, looked up): as the sequence (P49841 whole entry) above

For data set [7] the target is unchanged. In words: Non-competitive allosteric inhibition of human recombinant full length N-terminal GST-tagged GSK3beta expressed in fall armyworm Sf9 cells at 2 to 5 uM using GS2 as substrate measured at varying substrate levels and constant ATP levels after 30 mins by Double-reciprocal plot analysis. In a few lines: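 Human recombinant GSK-3β kinetics with GS-2 substrate varied from 12.5 to 100 μM, ATP held at 1 μM, and inhibitor at 2 or 5 μM. Analyzed by Lineweaver–Burk double-reciprocal plots. Each point is the mean of two experiments, each run in duplicate.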
Target sequence in this assay (P49841 whole entry, looked up): as the sequence (P49841 whole entry) above

In data set [8] the test system is Myoblast. Nature of the data set: Induction of myoblast differentiation in CDM1 patient-derived human primary myoblasts after 4 days by bright field microscopic method. In kind it is functional, cell-based.
Data set [9] relates to Myoblast. Nature of the data set: Induction of myoblast differentiation in CDM1 patient-derived human primary myoblasts assessed as increase in desmin expression after 4 days by Western blot analysis. It is filed as functional, cell-based. In a few lines: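 CDM1 patient primary myoblasts, about 1,000 repeats and fewer than 15–20 passages, with control myoblasts. Grown in F10-based medium, then switched to fusion medium (DMEM, horse serum, insulin) changed daily. Compound in DMSO was added at different doses with fresh fusion medium each day. After 4 days, myotube RIPA extracts were probed by Western blot for desmin, with actin as control.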

As to `CCn1c(=O)c(C(=O)NNC(=O)CCc2c[nH]c3ccccc23)c(O)c2ccccc21`, in data set [1], the 50% inhibitory concentration (IC50) was > 20 µM. On to `Cn1c(=O)c(C(=O)NNC(=O)Cc2ccccc2)c(O)c2ccccc21`, for which, in data set [1], the IC50 is > 20 µM. In the case of `Cn1cc(C2=C(c3ccc(Cl)cc3Cl)C(=O)NC2=O)c2ccccc21`, the inhibition entry in [2] and in data set [3] was “inactive” in each case. Turning to `O=C1Cc2c([nH]c3ccc([N+](=O)[O-])cc23)-c2ccccc2N1` [ALSTERPAULLONE], the inhibition entry in data set [2] and in data set [3] was “inactive” each time. Besides, the Activity result in data set [4] was “Toxic”. For the compound `CCCCCCCC(=O)NNC(=O)c1c(O)c2ccccc2n(CC=C(C)C)c1=O`, the IC50 in data set [1] turned out to be 7.11 µM. As to `CCCCCCCCCCCC(=O)NNC(=O)c1c(O)c2ccccc2n(CC)c1=O`, the inhibition result in [2] and in [3] was “Active” throughout. The Activity entry in data set [4] was “Non-Toxic”; in data set [5] it was “Dose-dependent effect”.

For `CCCCCCCC(=O)NNC(=O)c1c(O)c2ccccc2n(CC)c1=O`, in data set [1], the IC50 is > 20 µM.

In the case of `CCCCCCCCCCCC(=O)NNC(=O)c1c(O)c2ccccc2n(CC=C(C)C)c1=O`, in data set [1], the 50% inhibitory concentration (IC50) amounted to 7.78 µM.

As for `CCCCCCNC(=O)c1c(O)c2ccccc2n(C)c1=O`, the concentration for half-maximal inhibition (IC50) in [1] was > 20 µM. For `CCCCCCCCCCCC(=O)NNC(=O)c1c(O)c2cc(Br)ccc2n(CC)c1=O`, the inhibition entry in [6], in data set [7], in [2] and in data set [3] was “Active” throughout. In addition, the Activity result in data set [8] is “Dose-dependent effect”; in data set [4], “Non-Toxic”; in data set [5], “Dose-dependent effect”. For the same compound, the outcome in data set [9] was Active.

In the case of `Cn1c(=O)c(C(=O)NCC(=O)NCC(=O)OCc2ccccc2)c(O)c2ccccc21`, the 50% inhibitory concentration (IC50) in [1] was > 20 µM. Regarding `CCCCCCCC(=O)NNC(=O)c1c(O)nc2ccccc2c1O`, the IC50 in [1] is > 20 µM.

For the compound `Cn1c(=O)c(C(=O)NNC(=O)c2ccccc2)c(O)c2ccccc21`, in data set [1], the IC50 was > 20 µM. In the case of `Cn1c(=O)c(C(=O)NNCCC#N)c(O)c2ccccc21`, in data set [1], the half-maximal inhibitory concentration (IC50) is > 20 µM. Same read-out and setting: then `CCCCCCCCCCCC(=O)NNC(=O)c1c(O)c2ccccc2n(CC(C)C)c1=O`, with > 20 µM; and `CC(=O)NNC(=O)c1c(O)c2ccccc2n(C)c1=O`, with > 20 µM.

On to `CCCCCCCCCCCC(=O)NNC(=O)c1c(O)c2ccc(Cl)cc2n(CC)c1=O`, for which the inhibition result in data set [6] and in data set [7] was “Active” throughout.

Regarding `CCCCCCCC(=O)NNC(=O)c1c(O)c2cc(F)ccc2[nH]c1=O`, the IC50 in data set [1] was > 20 µM. Turning to `Cn1c(=O)c(C(=O)NNC(=O)CCc2c[nH]c3ccccc23)c(O)c2ccccc21`, in data set [1], the IC50 is > 20 µM.

Consider `CCn1c(=O)c(C(=O)NNC(=O)CCc2ccc(O)cc2)c(O)c2ccccc21`, for which the half-inhibitory concentration (IC50) in data set [1] was > 20 µM.

By IC50 is commonly meant the concentration at which inhibition is half-maximal.
